Bioassay records: PubChem BioAssay, Johns Hopkins Ion Channel Center
Compounds with a hit are over-represented: about 2.3% of the library has one in this group of screens.
TRPC4 block: inhibitors of mouse TRPC4 channel; Q9QUQ5; B-score at 10 µM; HEK293 TRPC4beta/mu-opioid, DAMGO-evoked Fluo4 calcium flux; active compounds read low; actives 0.39% (n = 300,000);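 active = B-score over 3 SD under the library average, no early fluorescence shift, positive overall ratio signal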
Target sequence (Q9QUQ5 whole entry, looked up): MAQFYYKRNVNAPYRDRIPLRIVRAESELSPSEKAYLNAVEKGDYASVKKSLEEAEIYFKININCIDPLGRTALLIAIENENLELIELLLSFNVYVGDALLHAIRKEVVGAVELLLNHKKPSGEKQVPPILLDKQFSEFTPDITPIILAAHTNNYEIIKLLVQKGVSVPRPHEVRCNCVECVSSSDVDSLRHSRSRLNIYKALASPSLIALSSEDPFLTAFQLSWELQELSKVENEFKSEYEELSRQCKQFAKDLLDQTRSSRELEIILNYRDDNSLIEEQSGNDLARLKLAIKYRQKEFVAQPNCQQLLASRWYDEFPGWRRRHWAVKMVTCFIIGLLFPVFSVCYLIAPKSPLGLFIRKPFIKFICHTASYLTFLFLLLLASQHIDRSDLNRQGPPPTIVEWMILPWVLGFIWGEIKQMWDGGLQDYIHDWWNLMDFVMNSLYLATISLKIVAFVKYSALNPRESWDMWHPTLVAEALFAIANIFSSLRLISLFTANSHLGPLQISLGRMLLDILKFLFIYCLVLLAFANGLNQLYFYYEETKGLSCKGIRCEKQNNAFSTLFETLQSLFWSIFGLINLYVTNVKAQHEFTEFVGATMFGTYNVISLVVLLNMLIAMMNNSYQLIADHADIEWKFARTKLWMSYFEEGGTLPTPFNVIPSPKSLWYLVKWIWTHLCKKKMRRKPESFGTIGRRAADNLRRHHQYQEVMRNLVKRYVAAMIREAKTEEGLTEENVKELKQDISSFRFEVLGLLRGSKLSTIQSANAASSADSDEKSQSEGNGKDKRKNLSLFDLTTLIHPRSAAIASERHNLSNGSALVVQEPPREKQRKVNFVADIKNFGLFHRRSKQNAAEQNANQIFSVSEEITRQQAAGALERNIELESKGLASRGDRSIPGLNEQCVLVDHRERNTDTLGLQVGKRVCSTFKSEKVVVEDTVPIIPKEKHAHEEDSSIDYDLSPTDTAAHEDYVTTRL
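Assay system: Stable TRPC4beta/mu-opioid receptor HEK293 cells | Reagent: DAMGO in two steps, submaximal then maximal | Compound dosing: Single concentration per test compound | Signal: Fluo4 Ca2+ flux fluorescence | Evaluation: Per-well B score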
TRPC4 agonist: TRPC4 (mouse) channel activation. HEK293 TRPC4beta/mu-opioid, Fluo4 calcium fluorescence; active compounds read high. actives 0.49% (n = 310,000). AID 2237. Q9QUQ5. B-score at 10 µM;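 active = B-score above 5 SD of library B-scores, and initial fluorescence ratio not above library mean plus 5 SD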;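 note: positive B-score marks a calcium rise read as TRPC4 activation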
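Assay system: HEK293 cells stably co-expressing mouse TRPC4beta and mu-opioid receptor / Timing: Fluo4 dye loading 45 min at room temperature, 110 s recording / Signal: Fluo4 calcium-sensitive dye fluorescence, kinetic, 1 Hz baseline / Read-out: integrated baseline-normalised fluorescence ratio, converted to per-well B score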
TRPC4 potent: allosteric potentiators of mouse TRPC4 channel; Q9QUQ5; HEK293 TRPC4beta/mu-opioid, DAMGO EC20, Fluo-4 Ca2+ flux; active compounds read high; B-score at 10 µM; actives 0.42% (n = 310,000);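 active = B-score of calcium response area above 5 SD of library B-scores, with initial fluorescence ratio within 5 SD of library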;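 note: B-score of integrated fluorescence ratio over time as area under calcium response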
TRPC6 act: activators of mouse TRPC6 channel; actives 0.13% (n = 310,000); B-score at 10 µM; Q61143; AID 2550; HEK293-TRPC6 membrane potential dye fluorescence; active compounds read high;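 active = B-score of the integrated fluorescence ratio above library mean plus 3 SD, and starting fluorescence ratio within library mean plus 5 SD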;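 note: higher score means more depolarization so channel activation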
TRPC6 inhibitor: inhibitors of mouse TRPC6 channel. Q61143. HEK293-TRPC6, membrane potential dye, ACh-evoked depolarization; active compounds read low. AID 2553. actives 1.1% (n = 310,000). B-score at 10 µM;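 active = B-score under library mean minus 3 SD, initial fluorescence not abnormally high, positive integrated signal ratio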;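 note: B-score derived from integrated fluorescence ratio over the kinetic read; more negative B-score means stronger inhibition of depolarization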
HEK293 MPD ctr: counter-screen for TRPC6 modulators: effect in parental HEK293 cells. membrane potential dye fluorescence. shares compounds with TRPC6 inhibitor. membrane potential signal change, % at 10 µM. actives 51% (n = 2,400);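 active = membrane potential signal moves up or down beyond 5 SD from buffer-only wells, on both duplicate plates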
HEK293 MPD ctr 2: second counter-screen for TRPC6 modulators: effect in parental HEK293 cells; shares compounds with TRPC6 inhibitor; AID 488926; membrane potential dye fluorescence; after compound, maximal acetylcholine stimulation; actives 14% (n = 2,400); inhibition, % at 10 µM;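 active = membrane potential signal drops by more than 5 SD from the mean control signal, in both duplicate plates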;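 note: plate controls were acetylcholine ECmax control wells for no effect and buffer only wells for full effect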
TRPC4/MOR mod: selectivity of TRPC6 modulators against mouse TRPC4. shares compounds with TRPC6 inhibitor. HEK293 TRPC4/mu-opioid, membrane potential fluorescence. percent change from control (negative = decrease, positive = increase), % at 10 µM. actives 69% (n = 2,400);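 active = membrane potential signal moved up or down beyond 5 SD of buffer control wells, in both duplicate plates, actives on both sides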;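 note: plate controls were assay buffer wells for no effect and DAMGO maximal-effect wells for full effect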
TRPC4/MOR inh 2: second selectivity test of TRPC6 modulators against mouse TRPC4; shares compounds with TRPC6 inhibitor; inhibition, % at 10 µM; actives 55% (n = 2,400); HEK293 TRPC4/mu-opioid, membrane potential dye fluorescence; stimulated with maximal-effect DAMGO;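 active = drop in membrane potential signal beyond 5 SD of the control wells in both duplicate plates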;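 note: TRPC4 counter screen for TRPC6 hits run under conditions tuned for TRPC6 not TRPC4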
TRPC6 block conf: confirmation of mouse TRPC6 inhibitors. AID 488960. actives 43% (n = 3,300). shares compounds with TRPC6 inhibitor. HEK293-TRPC6, membrane potential dye, ACh-evoked depolarization. inhibition, % at 10 µM;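 active = fluorescence ratio falls more than 5 SD below the full-stimulation control mean, in both duplicate runs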;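 note: integrated fluorescence ratio of peak minus minimum over baseline after agonist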
TRPC6 act conf: confirmation of mouse TRPC6 activators. shares compounds with TRPC6 inhibitor. HEK293-TRPC6 membrane potential dye fluorescence, FDSS. actives 11% (n = 2,800). AID 488961. activation, % at 10 µM;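 active = ratio signal rise beyond 5 SD above unstimulated control wells' mean, seen in both duplicate runs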;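 note: plate controls were buffer EC0 wells for no effect and acetylcholine ECmax response for full effect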
* hit, by the source's call; i = inactive; nt = not tested or not shown.

SMILES	TRPC4 block	TRPC4 agonist	TRPC4 potent	TRPC6 act	TRPC6 inhibitor	HEK293 MPD ctr	HEK293 MPD ctr 2	TRPC4/MOR mod	TRPC4/MOR inh 2	TRPC6 block conf	TRPC6 act conf
O=C(NC(Nc1nc2ccc([N+](=O)[O-])cc2s1)(C(F)(F)F)C(F)(F)F)c1cccnc1	i	i	i	15*	-8.2*	388%*	93%*	92%*	60%*	77%*	88%*
Cc1cccc(N(CC(=O)NC2CCCCC2)C(=O)c2csnn2)c1	i	i	i	i	i	nt	nt	nt	nt	nt	nt
Cc1cc(=O)n2nc(N3CCCC(C(=O)NC4CCCCC4C)C3)sc2n1 (stereo unspecified)	i	i	i	i	i	nt	nt	nt	nt	nt	nt
COc1ccc(C(C(=O)NC(C)(C)C)N(CCc2ccccc2)C(=O)CCC(=O)Nc2cc(C)on2)cc1 (stereo unspecified)	i	i	i	i	i	nt	nt	nt	nt	nt	nt
O=C(Cc1ccc([N+](=O)[O-])cc1)NCc1cccnc1	i	i	i	i	-5.2*	i	i	i	i	i	i
CCN(CC)CCSc1nnc2c3cc(F)ccc3n(Cc3ccccc3)c2n1	i	i	i	i	-5.9*	-78%*	i	i	78%*	i	i
Cc1nc(SCCOc2ccccc2F)[nH]c(=O)c1Cc1ccccc1	i	i	i	i	i	nt	nt	nt	nt	nt	nt
Cc1ccc(NC(=O)CN2C(=O)NC3(CCc4ccccc43)C2=O)cc1S(=O)(=O)N1CCCCC1 (stereo unspecified)	i	i	i	i	i	nt	nt	nt	nt	nt	nt
OCCN1CCN(c2ncnc3sc(-c4ccccc4)cc23)CC1	i	i	i	i	-6.2*	i	i	-9.5%*	36%*	i	i
CCc1cc2c(-c3ccccc3)cc(=O)oc2c(CN2CCOCC2)c1O	i	i	i	i	-5.1*	i	i	14%*	i	50%*	nt
OC(COC(c1ccccc1)c1ccccc1)CN1CCN(c2cccc(Cl)c2)CC1 (stereo unspecified)	i	i	i	i	i	nt	nt	nt	nt	nt	nt
C=C(C)CN(CC)c1nc(N)c2c(N)nc3c(c2c1C#N)CC(=O)N3C12CC3CC(CC(C3)C1)C2	i	i	i	i	i	nt	nt	nt	nt	nt	nt
O=C(c1cc2c(s1)CCCCC2)N1CCN(c2ncccn2)CC1	i	i	i	i	i	nt	nt	nt	nt	nt	nt
O=C(NCCSc1ncc(-c2ccc(F)cc2)[nH]1)c1ccc2c(c1)OCO2	i	i	i	i	-5.8*	i	i	i	i	i	i
NC(=O)CNC(=O)[C@@H]1CC2(CC(c3ccc(Cl)cc3)=NO2)CN1C(=O)c1ccc(Br)cc1 (stereo partly specified)	i	i	i	i	i	nt	nt	nt	nt	nt	nt
Fc1ccc(C(c2nnnn2Cc2cccs2)N2CCN(C3CCCC3)CC2)cc1 (stereo unspecified)	i	i	i	i	i	nt	nt	nt	nt	nt	nt
O=C(O)Cn1c(=O)c(F)cn(C2CCCO2)c1=O (stereo unspecified)	i	i	i	i	i	nt	nt	nt	nt	nt	nt
N=c1c(C(=O)NCC2CCCO2)cc2c(=O)n3ccccc3nc2n1C1CCCC1 (stereo unspecified)	i	i	i	i	-5.9*	i	i	i	i	i	i
O=C(Nc1cc(C(F)(F)F)ccc1-n1cnc2ccccc21)c1ccccc1	i	i	i	i	-5.3*	106%*	i	19%*	i	47%*	nt
